This is an account of results in ChEMBL document CHEMBL2034858, “An efficient one-pot synthesis, structure, antimicrobial and antioxidant investigations of some novel quinolyldibenzo[b,e][1,4]diazepinones” (2012).

≈ marks a conversion by molar mass, not a printed value. Some results are limits rather than exact numbers.

For assay [1], the system named is Mycobacterium tuberculosis. Description: Antitubercular activity against Mycobacterium tuberculosis H37Rv at > 256 ug/mL. Format: functional.
A further assay concerns Streptococcus pneumoniae. Description: Antibacterial activity against Streptococcus pneumoniae MTCC 1936 after 24 hrs by micro-broth dilution method. Format: functional. The note with it: MTCC 1936, 24 h.
A further assay concerns Clostridium tetani. Description: Antibacterial activity against Clostridium tetani MTCC 449 after 24 hrs by micro-broth dilution method. It counts as functional. The conditions noted are these: MTCC 449, 24 h. (Broth dilution looks for growth in wells or tubes with falling amounts of substance.)
Another assay has as its system Bacillus subtilis. Description: Antibacterial activity against Bacillus subtilis MTCC 441 after 24 hrs by micro-broth dilution method. It counts as functional. The note with it: MTCC 441, 24 h.
For the next assay, the system named is Salmonella typhi. Description: Antibacterial activity against Salmonella typhi MTCC 98 after 24 hrs by micro-broth dilution method. The note with it: Salmonella enterica, MTCC 98, 24 h. It counts as functional, Salmonella enterica subsp. enterica serovar Typhi.
The next assay relates to Vibrio cholerae. The assay can be described thus: Antibacterial activity against Vibrio cholerae MTCC 3906 after 24 hrs by micro-broth dilution method. It counts as functional. The conditions noted are these: MTCC 3906, 24 h.
The subject of a further assay is Escherichia coli. Description: Antibacterial activity against Escherichia coli MTCC 443 after 24 hrs by micro-broth dilution method. Format: functional. The conditions noted are these: MTCC 443, 24 h.
For another assay, the system named is Aspergillus fumigatus. The assay can be described thus: Antifungal activity against Aspergillus fumigatus MTCC 3008 after 48 hrs by micro-broth dilution method. It counts as functional. The conditions noted are these: MTCC 3008, 48 h.
The subject of the next assay is Candida albicans. The assay can be described thus: Antifungal activity against Candida albicans MTCC 227 after 48 hrs by micro-broth dilution method. It counts as functional. The conditions noted are these: MTCC 227, 48 h.
For assay [2], the system named is Mycobacterium tuberculosis. Description: Antitubercular activity against Mycobacterium tuberculosis H37Rv at 250 ug/mL. Format: functional. The conditions noted are these: read-out: GI. The procedure, abridged:
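M. tuberculosis H37Rv tested on conventional L.J. (Löwenstein–Jensen) medium; activity read as percent growth inhibition.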

The nature of assay [3]: Antioxidant activity assessed as ascorbic acid equivalent/100g at 200 ug/mL by FRAP assay. Format: functional.

As to `OC(Cn1cncn1)(Cn1cncn1)c1ccc(F)cc1F` [FLUCONAZOLE], in [1], the “growth inhibition (GI)” value is listed as 99%.
Take `Clc1ccc(COC(Cn2ccnc2)c2ccc(Cl)cc2Cl)c(Cl)c1` (stereo not drawn) [MICONAZOLE]: the “growth inhibition (GI)” value in assay [1] turned out to be 99%.
On the same count and under the same terms, as for `Cc1ncc([N+](=O)[O-])n1CCO` [METRONIDAZOLE], the figure is 99%.
Regarding `C=CCN1c2ccccc2NC2=C(C(=O)CC(C)(C)C2)C1c1cc2ccccc2n(CC=C)c1=O` (stereo not drawn), the MIC – broadly, the least concentration at which growth counts as inhibited – was over 250 µg/mL against Streptococcus pneumoniae; 500 µg/mL (≈ 1070 µM) with Clostridium tetani; over 250 µg/mL against Bacillus subtilis; over 250 µg/mL against Salmonella typhi; over 250 µg/mL in the assay with Vibrio cholerae; 250 µg/mL (≈ 537 µM) in the assay with Escherichia coli. The MIC against Aspergillus fumigatus is over 250 µg/mL; against Candida albicans it was 250 µg/mL (≈ 537 µM). For the same compound, the inhibition of growth at 250 µg/mL in assay [2] was under 50%. Besides, the Activity in assay [3] came out at 266 mmol.
As for `C=CCN1c2ccccc2NC2=C(C(=O)CC(C)(C)C2)C1c1cc2cc(C)ccc2n(CC=C)c1=O` (stereo not drawn), the MIC was 250 µg/mL (≈ 521 µM) in the assay on Streptococcus pneumoniae; 250 µg/mL (≈ 521 µM) in the assay on Clostridium tetani; over 250 µg/mL against Bacillus subtilis; 200 µg/mL (≈ 417 µM) against Salmonella typhi; over 250 µg/mL against Vibrio cholerae; 100 µg/mL (≈ 208 µM) with Escherichia coli. The MIC in the assay on Aspergillus fumigatus is 250 µg/mL (≈ 521 µM); against Candida albicans it was over 250 µg/mL. In [2], the inhibition of growth at 250 µg/mL was under 50%. Also, the Activity in assay [3] was 292 mmol.
As to `C=CCN1c2ccccc2NC2=C(C(=O)CCC2)C1c1cc2cc(C)ccc2n(CC=C)c1=O` (stereo not drawn), the MIC in the assay with Streptococcus pneumoniae was over 250 µg/mL; in the assay with Clostridium tetani, 250 µg/mL (≈ 554 µM); with Bacillus subtilis it was 200 µg/mL (≈ 443 µM); against Salmonella typhi, 250 µg/mL (≈ 554 µM); in the assay with Vibrio cholerae it was 250 µg/mL (≈ 554 µM); with Escherichia coli it was 250 µg/mL (≈ 554 µM). In addition, the MIC in the assay with Aspergillus fumigatus is 250 µg/mL (≈ 554 µM); in the assay with Candida albicans it was over 250 µg/mL. Moreover, the inhibition of growth at 250 µg/mL in assay [2] is under 50%. The Activity in [3] was 499 mmol.
Regarding `C=CCN1c2ccccc2NC2=C(C(=O)CCC2)C1c1cc2ccccc2n(CC=C)c1=O` (stereo not drawn), the MIC with Streptococcus pneumoniae is 100 µg/mL (≈ 229 µM); with Clostridium tetani, 200 µg/mL (≈ 457 µM); against Bacillus subtilis, 100 µg/mL (≈ 229 µM); with Salmonella typhi, 250 µg/mL (≈ 571 µM); against Vibrio cholerae it was 100 µg/mL (≈ 229 µM); against Escherichia coli, over 250 µg/mL. Also, the minimal inhibitory concentration (MIC) was 250 µg/mL (≈ 571 µM) in the assay with Aspergillus fumigatus and over 250 µg/mL against Candida albicans. The inhibition of growth at 250 µg/mL in [2] turned out to be 51%. Besides, the Activity in [3] is 389 mmol.
